We go through 18 compounds from PubChem BioAssay.

Each structure is given as a SMILES string. Calls of active or inactive are those of the source.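 Rule for the calls, unless noted: active = viability at or below 10% of carrier control in both of two separate runs; inconclusive = viability at or below 10% in only one of the two runs; inactive = the rest.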

Assay [1] in a line: SK-BR-3 cell growth inhibitors, pilot screen, 24 h, human (AID 572).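 Note: compound exposure lasted between 18 and 24 h rather than exactly 24 h; 100% = carrier-treated control wells.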 To be noted: SK-BR-3 viability, CellTiter-Glo luminescence, at 10 µM, stronger effect = lower value. On the technique in general: Cellular ATP, detected with luciferase, serves as a proxy for viable cell number.
Assay [2] in a line: HUVEC growth inhibition – cell-based, human, primary screen (AID 575;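 active = viability at or below 30% in both replicate assays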;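 note: 100% = median of untreated cell wells with 0.1% DMSO on each plate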). To be noted: HUVEC proliferation, CellTiter-Glo luminescence, 72 h; at 10 µM; stronger effect = lower value. An outline of the steps: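 Test system: primary human umbilical vein endothelial cells; medium: endothelial basal medium with 2% FBS plus growth supplements; dosing: 10 µM compound only; times: 72 h treatment at 37 °C; signal: CTG luminescence; read-out: % viability relative to median vehicle-well signal on each plate; control set: vehicle and MePR control wells; plate: 384-well, collagen-coated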

Assay [3] in a line: growth inhibitors of H69AR lung tumor, primary screen, human, duplicate replicates (AID 580;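 active = viability at or under a set limit in both replicates, limit being median viability minus 3 SD, cut at about 48% in these data, passing the limit was not always enough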;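 note: 100% = mean luminescence of untreated wells and 0% = no signal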). To be noted: H69AR lung tumor cells viability, ATP luminescence, 72 h; at 10 µM; stronger effect = lower value.
Assay [4] is described as follows: reversal of MRP1-mediated doxorubicin resistance, pilot screen, H69AR cells, doxorubicin co-treatment (AID 601;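 active = viability loss from added drug above about 55%, and viability with drug at most 40%, in both replicates, limit read from the data, passing the limit was not always enough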). To be noted: CellTiter-Glo, 72 h, at 10 µM; for differential viability (reversal): stronger effect = higher value.
Assay [5] in a line: 384-well plate pilot, post-Golgi transport modulator project, inhibition of yeast transport mutant growth (AID 636; in the data active = inhibition above about 31%). To be noted: absorbance 615 nm, about 18 h, stronger effect = higher value.
A short description of assay [6]: growth suppression of yeast trafficking mutant, preliminary HTS, modulators of trafficking downstream of Golgi apparatus project, 1536-format plate, OD 615 nm (AID 637; in the data active = inhibition above about 30%). The settings on record: yeast transport mutant growth, absorbance 615 nm, 18 h; stronger effect = higher value.
The mark [7] stands for this setting: H69AR cells + 2 uM doxorubicin, measured here: viability with 2 uM doxorubicin, stronger effect = lower value.
[8] abbreviates: H69AR cells, compound alone cytotoxicity.

Take `O=C(Nc1cc(C(F)(F)F)ccc1N1CCCC1)c1ccc2c(c1)OCO2`: the viability (in general, a read-out of living cells in per cent, often relative to untreated cells) in assay [1] is 72% (inactive); in assay [2], 92.9% (inactive); in assay [3] it was 98% (inactive); in assay [4] (setting [7]) it was 97.1%; in assay [4] (setting [8]), 98%. Moreover, the differential viability (reversal) in assay [4] (H69AR cells + 2 uM doxorubicin) is 0.92% (inactive). Besides, the figures for the inhibition in assay [5] and in assay [6] were -6.99% (inactive) and -5.09% (inactive), respectively.
For `COC(=O)CSc1nnc(-c2ccc(OC)cc2OC)o1`, the viability is 77% (inactive) in assay [1]; 93.1% (inactive) in assay [2]; 109% (inactive) in assay [3]; 92.8% in assay [4] (setting [7]); 109% in assay [4] (setting [8]). The differential viability (reversal) in assay [4] (H69AR cells + 2 uM doxorubicin) was 16.5% (inactive). In addition, the values for the inhibition in assay [5] and in assay [6] were -2.67% (inactive) and -5.64% (inactive), respectively.
As for `CCn1c(SCc2cc(=O)[nH]c3ccccc23)nc2c1c(=O)n(C)c(=O)n2C`, the viability in assay [1] is 95% (inactive); in assay [2], 109% (inactive); in assay [3], 92% (inactive); in assay [4] (setting [7]), 95.8%; in assay [4] (setting [8]) it was 92%. In assay [4] (H69AR cells + 2 uM doxorubicin), the differential viability (reversal) was -3.81% (inactive). Moreover, the inhibition (in general, the relative decrease from the control value, in per cent) in assay [5] is 0.68% (inactive); in assay [6], -2.18% (inactive).
Turning to `COc1ccc(OC)c(Nc2nc(-c3cccs3)cs2)c1`, the viability in assay [1] was 82% (inactive); in assay [2], 60.7% (inactive); in assay [3] it was 76.5% (inactive); in assay [4] (setting [7]) it was 84.1%; in assay [4] (setting [8]), 76.5%. Also, the differential viability (reversal) in assay [4] (H69AR cells + 2 uM doxorubicin) was -7.61% (inactive). Also, the inhibition in assay [5] is -6.71% (inactive); in assay [6] it was 0.36% (inactive).
As for `COc1ccc(CN(C2CCCC2)S(=O)(=O)c2ccc(-n3cnnn3)cc2)cc1OC`, the viability in assay [1] is 71% (inactive); in assay [2] it was 80.5% (inactive); in assay [3], 81.6% (inactive); in assay [4] (setting [7]) it was 95.6%; in assay [4] (setting [8]), 81.6%. Besides, the differential viability (reversal) in assay [4] (H69AR cells + 2 uM doxorubicin) is -14% (inactive). Further, the values for the inhibition in assay [5] and in assay [6] were -7.12% (inactive) and 0.81% (inactive), respectively.
In the case of `COc1cccc(NC(=O)COC(=O)c2cccnc2)c1`, the viability in assay [1] was 91% (inactive); in assay [2], 83.9% (inactive); in assay [3], 91.1% (inactive); in assay [4] (setting [7]), 85.3%; in assay [4] (setting [8]), 91.1%. In assay [4] (H69AR cells + 2 uM doxorubicin), the differential viability (reversal) is 5.84% (inactive). The figures for the inhibition in assay [5] and in assay [6] were -4.93% (inactive) and 4.35% (inactive), respectively.
With `Cc1ccc(-n2c(N)c(C(N)=O)sc2=S)cc1`, the viability in assay [1] is 87% (inactive); in assay [2] it was 112% (inactive); in assay [3], 87.9% (inactive); in assay [4] (setting [7]), 88.3%; in assay [4] (setting [8]), 87.9%. For the same compound, in assay [4] (H69AR cells + 2 uM doxorubicin), the differential viability (reversal) was -0.38% (inactive). For the same compound, the inhibition in assay [5] was -3.24% (inactive); in assay [6], 0.73% (inactive).
Take `CCc1c(C(=O)Nc2ncn(Cc3cccc(C)c3)n2)csc1C`: the viability in assay [1] is 105% (inactive); in assay [2], 112% (inactive); in assay [3], 85.6% (inactive); in assay [4] (setting [7]), 81.3%; in assay [4] (setting [8]), 85.6%. Moreover, the differential viability (reversal) in assay [4] (H69AR cells + 2 uM doxorubicin) was 4.33% (inactive). The inhibition in assay [5] is -2.84% (inactive); in assay [6] it was -1.64% (inactive).
On to `COC(=O)Cc1c(C)nc2nc[nH]n2c1=O`, for which the viability was 88% (inactive) in assay [1]; 93% (inactive) in assay [2]; 105% (inactive) in assay [3]; 95.3% in assay [4] (setting [7]); 105% in assay [4] (setting [8]). For the same compound, the differential viability (reversal) in assay [4] (H69AR cells + 2 uM doxorubicin) was 9.79% (inactive). Besides, the inhibition in assay [5] was -4.73% (inactive); in assay [6] it was -2.91% (inactive).
On to `Cc1c(NC(=O)Cn2nc(C(=O)O)c3ccccc3c2=O)c(=O)n(-c2ccccc2)n1C`, for which the viability was 116% (inactive) in assay [1]; 102% (inactive) in assay [2]; 101% (inactive) in assay [3]; 100% in assay [4] (setting [7]); 101% in assay [4] (setting [8]). Further, in assay [4] (H69AR cells + 2 uM doxorubicin), the differential viability (reversal) is 0.425% (inactive). Further, the inhibition in assay [5] was 2.88% (inactive); in assay [6], -6.45% (inactive).
As for `CCOC(=O)Cn1nnnc1CN(Cc1ccc(OC)cc1)Cc1cc2cc(C)ccc2[nH]c1=O`, the viability in assay [1] was 101% (inactive); in assay [2], 101% (inactive); in assay [3], 94.3% (inactive); in assay [4] (setting [7]), 94.9%; in assay [4] (setting [8]), 94.3%. Besides, the differential viability (reversal) in assay [4] (H69AR cells + 2 uM doxorubicin) is -0.605% (inactive). The values for the inhibition in assay [5] and in assay [6] were -1.33% (inactive) and 4.55% (inactive), respectively.
In the case of `CN1CCN(C(=O)c2ccc3c(=O)n(CCc4ccccc4)c(=S)[nH]c3c2)CC1`, the viability was 102% (inactive) in assay [1]; 66.2% (inactive) in assay [2]; 81.6% (inactive) in assay [3]; 56.3% in assay [4] (setting [7]); 81.6% in assay [4] (setting [8]). Besides, in assay [4] (H69AR cells + 2 uM doxorubicin), the differential viability (reversal) is 25.3% (inactive). Further, the inhibition is -1.95% (inactive) in assay [5] and -2.46% (inactive) in assay [6].
On to `CCOC(=O)Cc1nnc(Nc2cccc(O)c2)c2ccccc12`, for which the viability in assay [1] is 98% (inactive); in assay [2] it was 95.4% (inactive); in assay [3] it was 106% (inactive); in assay [4] (setting [7]) it was 85.8%; in assay [4] (setting [8]), 106%. Besides, the differential viability (reversal) in assay [4] (H69AR cells + 2 uM doxorubicin) is 20.6% (inactive). Besides, the inhibition in assay [5] was -3.65% (inactive); in assay [6], 0% (inactive).
Take `CCN(CC)CCOC(=O)C(c1ccccc1)c1ccccc1`: the viability in assay [1] was 81% (inactive); in assay [2], 81.1% (inactive); in assay [3], 101% (inactive); in assay [4] (setting [7]) it was 93.2%; in assay [4] (setting [8]) it was 101%. Besides, the differential viability (reversal) in assay [4] (H69AR cells + 2 uM doxorubicin) is 7.5% (inactive). The inhibition in assay [5] was -4.81% (inactive); in assay [6], 1.67% (inactive).
In the case of `CC1CN(S(=O)(=O)c2ccc(Cl)c(C(F)(F)F)c2)CC(C)O1` (centres undefined), the viability was 68% (inactive) in assay [1]; 111% (inactive) in assay [2]; 100% (inactive) in assay [3]; 91.8% in assay [4] (setting [7]); 100% in assay [4] (setting [8]). In addition, the differential viability (reversal) in assay [4] (H69AR cells + 2 uM doxorubicin) is 8.69% (inactive). Besides, the inhibition in assay [5] was -9.32% (inactive); in assay [6] it was 2% (inactive).
Regarding `CC(C)N(Cc1nc(-c2ccc(Cl)cc2)no1)C(=O)CN(C)S(=O)(=O)c1ccc(Cl)cc1`, the viability in assay [1] was 95% (inactive); in assay [2], 66.3% (inactive); in assay [3] it was 78.7% (inactive); in assay [4] (setting [7]), 86.1%; in assay [4] (setting [8]), 78.7%. Further, the differential viability (reversal) in assay [4] (H69AR cells + 2 uM doxorubicin) was -7.31% (inactive). Besides, the inhibition is -0.68% (inactive) in assay [5] and 1.29% (inactive) in assay [6].
As to `O=C(NC1CCCCC1)c1nc2c(nnn2Cc2ccccc2Cl)c(=O)[nH]1`, the viability in assay [1] was 77% (inactive); in assay [2], 104% (inactive); in assay [3], 110% (inactive); in assay [4] (setting [7]), 98.4%; in assay [4] (setting [8]), 110%. In assay [4] (H69AR cells + 2 uM doxorubicin), the differential viability (reversal) is 12% (inactive). The inhibition in assay [5] was -6.58% (inactive); in assay [6], -7.58% (inactive).
Take `CN/C=C1\C(=O)C(C)(C)Oc2ccc3ccc(=O)oc3c21`: the viability in assay [1] is 112% (inactive); in assay [2], 91.5% (inactive); in assay [3], 87.9% (inactive); in assay [4] (setting [7]), 87.7%; in assay [4] (setting [8]), 87.9%. For the same compound, the differential viability (reversal) in assay [4] (H69AR cells + 2 uM doxorubicin) was 0.24% (inactive). Further, the inhibition in assay [5] was -6.53% (inactive); in assay [6], 0.18% (inactive).
